This is an account of results in ChEMBL document CHEMBL1140724, “Identification of human intestinal carboxylesterase as the primary enzyme for activation of a doxazolidine carbamate prodrug” (J Med Chem, 2008).

Assay [1] is described as follows: Growth inhibition of doxorubicin-resistant human MCF7/Adr cells after 24 hrs. The format is functional, cell-based. The conditions noted are these: NCI/ADR-RES. An outline of the steps: (§1)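 MCF-7 or MCF-7/Adr cells in RPMI 1640 with 10% fetal calf serum were seeded and left overnight to adhere. Medium was then replaced with complete medium holding prodrug in DMSO (1% final), alone or with additive: recombinant hiCE 250 ng/mL, hCE1 2.5 µg/mL, pig liver esterase 30 µg/mL, or N-Hep G2 lysate 83.5 µg protein/mL. Exposure was 24 h, then fresh medium.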

Assay [2] is described as follows: Growth inhibition of […] human MCF7/Adr cells after 24 hrs in presence of human carboxylesterase 1 relative to pentyl PABC-Doxorubicin. The format is functional, NCI/ADR-RES.
Assay [3] concerns MCF7. The experiment in a line: Growth inhibition of doxorubicin-sensitive human MCF7 cells after 24 hrs in presence of human carboxylesterase 1 relative to pentyl PABC-Doxorubicin. The format is functional.
Assay [4] deals with MCF7. Briefly: (§2) Growth inhibition of doxorubicin-sensitive human MCF7 cells after 24 hrs. It is filed as functional, cell-based. To be noted: MCF7, 24 h. An outline of the steps:
as §1

In assay [5] the test system is MCF7. The experiment in a line: Growth inhibition of doxorubicin-sensitive human MCF7 cells after 24 hrs in presence of human carboxylesterase 1. The format is functional, cell-based. The conditions noted are these: MCF7, 24 h. An outline of the steps:
as §1

Assay [6] is described as follows: Growth inhibition of human MCF7/Adr cells after 24 hrs in presence of human carboxylesterase 1. To be noted: NCI/ADR-RES.
Assay [7] is described as follows: Growth inhibition of human U373MG cells containing UhCE1 expressing plasmid after 1 hr. The conditions noted are these: U373 MG. The format is functional, cell-based, U-373MG ATCC. An outline of the steps:
(§3)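 U373MG glioblastoma cells (vector U373IRES, hCE1-overexpressing UhCE1, or hiCE-overexpressing UhiCE) were cultured in DMEM with 10% fetal calf serum and no antibiotics. They were exposed to graded prodrug for 1 h. Growth inhibition was measured as IC50, with points as mean ± standard deviation of six measurements.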

A short description of assay [8]: Growth inhibition of human U373MG cells containing U373IRES plasmid after 1 hr. The format is functional, cell-based, U-373MG ATCC. To be noted: U373 MG. An outline of the steps: as §3
Assay [9] is described as follows: Growth inhibition of human U373MG cells containing UhiCE expressing plasmid after 1 hr. The format is functional, cell-based, U-373MG ATCC. To be noted: U373 MG. The gist of the method:
as §3

The nature of assay [10]: Growth inhibition of […] human MCF7/Adr cells after 24 hrs in presence of N-Hep G2 lysate. To be noted: NCI/ADR-RES. The format is functional, cell-based. The gist of the method:
as §1

Another assay is filed under the species Sus scrofa. The experiment in a line: Hydrolysing activity of pig liver esterase assessed as doxorubicin production.
Assay [11] concerns MCF7. The experiment in a line: Growth inhibition of doxorubicin-sensitive human MCF7 cells after 24 hrs in presence of N-Hep G2 lysate. The format is functional, cell-based. To be noted: MCF7, 24 h. The gist of the method: as §1
The nature of assay [12]: Growth inhibition of […] human MCF7/Adr cells after 24 hrs in presence of human intestinal carboxylesterase. It is filed as functional, cell-based. To be noted: NCI/ADR-RES. An outline of the steps:
as §1

Assay [13] relates to MCF7. Briefly: Growth inhibition of doxorubicin-sensitive human MCF7 cells after 24 hrs in presence of pig liver esterase. It is filed as functional, cell-based. The conditions noted are these: MCF7, 24 h. An outline of the steps:
as §1

Assay [14] in a line: Growth inhibition of human U373MG cells containing UhiCE expressing plasmid after 1 hr relative to pentyl PABC-Doxorubicin. The format is functional, U-373MG ATCC. An outline of the steps:
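UhiCE cells were preincubated 2 h with 10 µM benzil, a membrane-permeable CE inhibitor, before 1 h prodrug exposure. IC50 was compared with prodrug alone, using means of six measurements.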

Assay [15] has as its system MCF7. The experiment in a line: Growth inhibition of doxorubicin-sensitive human MCF7 cells after 24 hrs in presence of N-Hep G2 lysate relative to pentyl PABC-Doxorubicin. It is filed as functional.
Assay [16] is described as follows: Growth inhibition of human MCF7/Adr cells. It is filed as functional, cell-based. The conditions noted are these: NCI/ADR-RES.
The species entered for a further assay is Homo sapiens. Briefly: Hydrolysing activity of human recombinant intestinal carboxylesterase. An outline of the steps: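 Recombinant baculovirus-expressed hiCE (26 µg/mL) was incubated with 50 µM prodrug in 5% DMSO with FBS/RPMI/PBS pH 7.4. Timed aliquots were quenched in equal-volume ethanol, held at -20 °C overnight and centrifuged. 1 unit = 1 µM Dox per hour; specific activity is per mg protein.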

Assay [17] deals with MCF7. The experiment in a line: Growth inhibition of human MCF7 cells. The format is functional, cell-based.
A short description of assay [18]: Growth inhibition of […] human MCF7/Adr cells after 24 hrs in presence of N-Hep G2 lysate relative to pentyl PABC-Doxorubicin. It is filed as functional, NCI/ADR-RES.
Assay [19] can be described thus: Growth inhibition of human N-HepG2 cells. The format is functional, cell-based.
The next assay has as its system SK-HEP1. The experiment in a line: Growth inhibition of human SK-HEP-1 cells. The format is functional, cell-based.
In a further assay the test system is HepG2. Briefly: Growth inhibition of human HepG2 cells. The format is functional, cell-based.
Assay [20] is described as follows: Growth inhibition of […] human MCF7/Adr cells after 24 hrs in presence of human intestinal carboxylesterase relative to pentyl PABC-Doxorubicin. It is filed as functional, NCI/ADR-RES.
Assay [21] has as its system MCF7. The description is as §2. It is filed as functional. The gist of the method:
as §1

In assay [22] the test system is MCF7. Briefly: Growth inhibition of doxorubicin-sensitive human MCF7 cells after 24 hrs in presence of human intestinal carboxylesterase relative to pentyl PABC-Doxorubicin. It is filed as functional.
Assay [23] has as its system MCF7. The experiment in a line: Growth inhibition of doxorubicin-sensitive human MCF7 cells after 24 hrs in presence of human intestinal carboxylesterase. To be noted: MCF7, 24 h. It is filed as functional, cell-based. The gist of the method:
as §1

Assay [24] in a line: Growth inhibition of human U373IRES cells after 1 hr. It is filed as functional, U-373MG ATCC. An outline of the steps: as §3
A short description of assay [25]: Growth inhibition of rat H9c2(2-1) cells. The format is functional.
Assay [26] concerns MCF7. Briefly: Growth inhibition of doxorubicin-sensitive human MCF7 cells after 24 hrs in presence of pig liver esterase relative to pentyl PABC-Doxorubicin. It is filed as functional.
Assay [27] can be described thus: Growth inhibition of doxorubicin-resistant human MCF7/Adr cells after 24 hrs in presence of human intestinal carboxylesterase. It is filed as functional, NCI/ADR-RES. The gist of the method:
as §1

Broadly, the IC50 is the point on the concentration scale where inhibition reaches its midpoint.

Each structure is given as a SMILES string.

On to `O=S(=O)(Nc1ccc(NS(=O)(=O)c2ccc(Cl)cc2)cc1)c1ccc(Cl)cc1`, for which the IC50 in [1] was above 1000 nM; with MCF7 [4] it was above 1000 nM; in the assay with MCF7 [5], 1000 nM; in assay [6] it was 794 nM. Moreover, the Fold change (in [2]; in the assay on MCF7 [3]) was above 1 each time.

Consider `COc1cccc2c1C(=O)c1c(O)c3c(c(O)c1C2=O)C[C@@](O)(C(=O)CO)C[C@@H]3OC1C[C@H](N)[C@H](O)[C@H](C)O1` (single isomer, unassigned) [DOXORUBICIN], for which the IC50 in assay [7] was 158 nM; in [8], 158 nM; in assay [9], 200 nM.

On to `CCCCCOC(=O)Nc1ccc(COC(=O)N2CO[C@@H]3[C@H](C)O[C@H](O[C@H]4C[C@](O)(C(=O)CO)Cc5c(O)c6c(c(O)c54)C(=O)c4c(OC)cccc4C6=O)C[C@@H]32)cc1`, for which the IC50 in assay [10] is 158 nM; in the assay with MCF7 [11], 251 nM; in [1], above 1000 nM; in assay [12], 12.6 nM; with MCF7 [13], 3.98 nM; in assay [16] it was 316 nM. For the same molecule, the half-maximal inhibitory concentration (IC50) in the assay on MCF7 [17] is 2510 nM; in assay [19], 20 nM; with MCF7 [4] it was above 1000 nM; in the assay on SK-HEP1, 1000 nM; in the assay on HepG2, 50.1 nM; in [7], above 1000 nM. Moreover, the values for the 50% inhibitory concentration (IC50) (in assay [8]; with MCF7 [23]; in assay [25]) were above 1000 nM, 15.8 nM and 631 nM, respectively. Further, the Activity was determined as 47 µM/h in the assay listed under Sus scrofa and 0.065 µM/h in the assay listed under Homo sapiens. Also, the Fold change in assay [14] is recorded as above 20; in the assay on MCF7 [15] it was above 4; in [18] it was above 6; in assay [20], above 79; with MCF7 [21], 1; with MCF7 [22], above 63. In addition, the Fold change in assay [24] was 1; with MCF7 [26] it was above 100; in assay [27], above 79.
